In ChEMBL document CHEMBL1158806, “Cytotoxic activity of some natural and synthetic guaianolides” (J Nat Prod, 2005):
pIC50: −log10 of the molar value.

How the values were obtained:
Assay type in all cases: functional, cell-based
1A9 = test: Cytotoxicity against human 1A9 cells after 3 days by SRB assay; conditions: 1A9, 72 h
In short: (§1)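 Cells kept in RPMI-1640 with 25 mM HEPES, 0.25% sodium bicarbonate, 10% FBS and 100 µg/mL kanamycin. Freshly trypsinized cells seeded at 1500-7500 per well, with compound added from DMSO-diluted stock. After 3 days, attached cells fixed with cold 50% TCA and stained with 0.4% SRB. Bound dye solubilized and absorbance read at 562 nm. IC50 is 50% growth reduction, mean of three determinations.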

HCT-8 = test: Cytotoxicity against human HCT8 cells after 3 days by SRB assay; conditions: HCT-8, 72 h; in short: as §1
A549 = test: Cytotoxicity against human A549 cells after 3 days by SRB assay; conditions: A549, 72 h; in short: as §1
[1] = Cytotoxicity against human KBVIN cells after 3 days by SRB assay; conditions: 72 h; in short: as §1
KB = test: Cytotoxicity against human KB cells after 3 days by SRB assay; conditions: 72 h; in short: as §1
SK-MEL-2 = test: Cytotoxicity against human SK-MEL-2 cells after 3 days by SRB assay; conditions: SK-MEL-2, 72 h; in short: as §1
MCF7 = test: Cytotoxicity against human MCF7 cells after 3 days by SRB assay; conditions: MCF7, 72 h; in short: as §1

Structure (SMILES) | pIC50 (1A9) | pIC50 (HCT-8) | pIC50 (A549) | pIC50 [1] | pIC50 (KB) | pIC50 (SK-MEL-2) | pIC50 (MCF7)
C=C1C(=O)O[C@H]2[C@H]1[C@@H](OC(=O)[C@@]1(C)CO1)CC(=C)[C@@H]1C[C@H](OC(=O)[C@H](O)[C@@H](NC(=O)c3ccccc3)c3ccccc3)[C@@]3(CO3)[C@H]21 | 6.70 | 6.30 | 6.10 | 5.12 | 6.52 | 6.00 | 
C=C1C(=O)O[C@H]2[C@H]1[C@@H](OC(=O)[C@](C)(O)CBr)CC(=C)[C@@H]1C[C@H](O)[C@](O)(CBr)[C@H]21 | 6.40 |  | 5.38 | 5.89 | 5.96 |  | 
C=C1C(=O)O[C@H]2[C@H]1[C@@H](OC(=O)[C@](C)(O)CI)CC(=C)[C@@H]1C[C@H](O)[C@]3(CO3)[C@H]21 | 6.10 |  | 5.14 | 5.74 | 5.70 |  | 
C=C1C(=O)O[C@H]2[C@H]1[C@@H](OC(=O)[C@@]1(C)CO1)CC(=C)[C@@H]1C[C@H](OC(=O)[C@@H]3OC(c4ccccc4)=N[C@H]3c3ccccc3)[C@@]3(CO3)[C@H]21 | 6.10 | 6.30 | 5.47 | 5.59 | 5.59 | 5.82 | 
C=C1C(=O)O[C@H]2[C@H]1[C@@H](OC(=O)[C@](C)(O)CBr)CC(=C)[C@@H]1C[C@H](O)[C@]3(CO3)[C@H]21 | 5.96 | 5.89 | 5.37 | 5.20 | 5.96 | 5.44 | 
C=C1C(=O)O[C@H]2[C@H]1[C@@H](OC(=O)[C@](C)(O)CI)CC(=C)[C@@H]1C[C@H](O)[C@](O)(CI)[C@H]21 | 5.89 | 5.89 | 5.44 | 5.26 | 6.00 | 5.59 | 
C=C1C(=O)O[C@H]2[C@H]1[C@@H](OC(=O)[C@@]1(C)CO1)CC(=C)[C@@H]1C[C@H](O)[C@](O)(CI)[C@H]21 | 5.25 | 5.35 | 4.86 | 4.73 | 5.39 | 5.03 | 
C=C(C)C(=O)O[C@H]1CC(=C)[C@@H]2C[C@H](O)C(=C)[C@@H]2[C@H]2OC(=O)C(=C)[C@@H]21 [AGUERIN B] |  |  | 4.58 |  |  |  | 5.48
C=C1C(=O)O[C@H]2[C@H]1[C@@H](OC(=O)[C@](C)(O)CO)CC(=C)[C@@H]1C[C@H](O)[C@]3(CO3)[C@H]21 [BABYLIN A] |  |  | < 4.58 |  |  |  | < 4.58
C=C1C(=O)O[C@H]2[C@H]1[C@@H](OC(=O)[C@@]1(C)CO1)CC(=C)[C@@H]1C[C@H](O)[C@](O)(CO)[C@H]21 [BABYLIN B] |  |  | < 4.58 |  |  |  | < 4.58
C=C1C(=O)O[C@H]2[C@H]1[C@@H](OC(=O)[C@@](C)(O)CO)CC(=C)[C@@H]1C[C@H](O)[C@@](O)(CCl)[C@H]21 [CEBELLIN J] |  |  | < 4.62 |  |  |  | < 4.62
C=C1C(=O)O[C@H]2[C@H]1[C@@H](OC(=O)[C@](C)(O)CCl)CC(=C)[C@@H]1C[C@H](O)[C@](O)(CCl)[C@H]21 [CENTAUREPENSIN] | 6.15 |  | 4.99 | 5.55 | 5.39 |  | 
C=C1C(=O)O[C@H]2[C@H]1[C@@H](OC(=O)[C@](C)(O)CCl)CC(=C)[C@@H]1C[C@H](O)[C@]3(CO3)[C@H]21 [CHLOROHYSSOPIFOLIN C] | 6.10 | 5.80 | 5.03 | 5.82 | 5.70 |  | 5.82
C=C(CO)C(=O)O[C@H]1CC(=C)[C@@H]2C[C@H](O)C(=C)[C@@H]2[C@H]2OC(=O)C(=C)[C@@H]21 [CYNAROPICRIN] |  |  | 4.78 |  | 4.80 | 5.24 | 5.49
C=C(CO)C(=O)O[C@H]1CC(=C)[C@@H]2C[C@H](O)[C@]3(CO3)[C@@H]2[C@H]2OC(=O)C(=C)[C@@H]21 [JANERIN] | 5.30 | 5.26 | 4.70 | 4.59 | 5.52 | 5.10 | 
CO[C@@]12[C@H](COC(N)=O)C3=C(C(=O)C(C)=C(N)C3=O)N1C[C@@H]1N[C@@H]12 [MITOMYCIN] |  | 6.22 | 6.52 |  | 6.22 |  | 5.82
CC(=O)O[C@H]1C(=O)[C@@]2(C)[C@H]([C@H](OC(=O)c3ccccc3)[C@]3(O)C[C@H](OC(=O)[C@H](O)[C@@H](NC(=O)c4ccccc4)c4ccccc4)C(C)=C1C3(C)C)[C@]1(OC(C)=O)CO[C@@H]1C[C@@H]2O [PACLITAXEL] | 8.70 | 7.89 |  |  | 9.00 |  | 
C=C1C(=O)O[C@H]2[C@H]1[C@@H](OC(=O)[C@]1(C)CO1)CC(=C)[C@@H]1C[C@H](O)[C@]3(CO3)[C@H]21 [REPIN] | 6.52 | 6.10 | 5.60 | 6.10 | 5.85 | 5.60 | 5.96
